ChEMBL document CHEMBL1811838, “Antimalarial activity of natural and synthetic prodiginines” (J Med Chem, 2011)
pIC50: −log10 of the molar value.

Tested on: Plasmodium falciparum
Test: Antimalarial activity Plasmodium falciparum D6 after 72 hrs by SYBR Green I based fluorescence assay
Type: functional, organism-based
Conditions: D6, 72 h
How it was run: (§1)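 P. falciparum (D6 pansensitive; Dd2 MDR) cultured under standard conditions and grown 72 h with varying compound concentrations, chloroquine positive control or no drug, each condition in quadruplicate. Growth measured by SYBR Green I fluorescence with minor modifications; IC50 = concentration inhibiting growth by 50%.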

Compound	pIC50
CCCCCCCCc1cc[nH]c1/C=C1\N=C(c2ccc[nH]2)C=C1OC	8.34
CCCCCCc1cc(CCCCCC)c(/C=C2\N=C(c3ccc[nH]3)C=C2OC)[nH]1	8.77
CCCCCCCCCCc1cc[nH]c1/C=C1\N=C(c2ccc[nH]2)C=C1OC	8.10
COC1=CC(c2ccc[nH]2)=N/C1=C\c1[nH]c(Cc2c(F)cccc2F)cc1Cc1c(F)cccc1F	7.83
CCCCc1ccc(/C=C2\N=C(c3ccc[nH]3)C=C2OC)[nH]1	5.75
COC(=O)CCCc1cc[nH]c1/C=C1\N=C(c2ccc[nH]2)C=C1OC	5.35
COC1=CC(c2ccc[nH]2)=N/C1=C\c1[nH]c(Cc2cccc(F)c2)cc1Cc1cccc(F)c1	8.29
CCCCCCCCCCCCCCCCc1cc[nH]c1/C=C1\N=C(c2ccc[nH]2)C=C1OC	< 4.60
COC1=CC(c2ccc[nH]2)=N/C1=C\c1ccc(CCCCCCCCCCCN)[nH]1	5.77
COC1=CC(c2ccc[nH]2)=N/C1=C\c1[nH]ccc1Cc1ccc2ccccc2c1	7.25
CCCCCCCc1cc(CCCCCC)c(/C=C2\N=C(c3ccc[nH]3)C=C2OC)[nH]1	8.68
CCCCCCCCc1cc(CCCCCC)[nH]c1/C=C1\N=C(c2ccc[nH]2)C=C1OC	8.31
CCCCCC1=C/C(=C/c2[nH]c(-c3ccc[nH]3)cc2OC)N=C1C [PRODIGIOSIN]	8.10
COC1=CC(c2cccs2)=N/C1=C\c1[nH]c(C)cc1C	< 4.60
CCCCC1CCCCCCc2cc1c(/C=C1\N=C(c3ccc[nH]3)C=C1OC)[nH]2 (stereo unspecified) [STREPTORUBIN B]	8.11
CCCc1cc(Cc2ccc(Cl)cc2)c(/C=C2\N=C(c3ccc[nH]3)C=C2OC)[nH]1	8.52
CCCCCCCCc1cc(CCCCCCC)[nH]c1/C=C1\N=C(c2ccc[nH]2)C=C1OC	8.21
CCCCCCCCc1cc(Cc2ccc(Cl)cc2)c(/C=C2\N=C(c3ccc[nH]3)C=C2OC)[nH]1	7.80
COC1=CC(c2ccc[nH]2)=N/C1=C\c1[nH]c(Cc2ccc(Br)cc2)cc1Cc1ccc(F)cc1	8.24
CCCCCCCc1cc(Cc2ccc(Cl)cc2)c(/C=C2\N=C(c3ccc[nH]3)C=C2OC)[nH]1	8.55
CCCc1cc(CCC2CCCCC2)c(/C=C2\N=C(c3ccc[nH]3)C=C2OC)[nH]1	8.77
CCCCCCCCCCCCCCCCc1ccc(/C=C2\N=C(c3ccc[nH]3)C=C2OC)[nH]1	6.52
CCCCCCc1cc(CCC)c(/C=C2\N=C(c3ccc[nH]3)C=C2OC)[nH]1	8.35
CCCCCCCCCCCC1=N/C(=C\c2[nH]c(-c3ccccc3)cc2OC)C=C1	4.98
COC1=CC(c2ccccc2)=N/C1=C\c1[nH]c(C)cc1C	4.71
COC1=CC(c2ccc[nH]2)=N/C1=C\c1[nH]ccc1CC(C)C	6.34
COC1=CC(c2ccc[nH]2)=N/C1=C\c1[nH]c(CCC2CCCCC2)cc1CCC1CCCCC1	8.28
COC1=CC(c2cc3ccccc3[nH]2)=N/C1=C\c1[nH]c(C)cc1C [OBATOCLAX]	5.37

Tested on: Mus musculus
Test: Toxicity in Plasmodium yoelii infected CF-1 mouse assessed as weight loss at 5 mg/kg, po qd for 3 days relative to control
Type: organism-based
Set-up: dose 5 mg/kg, route oral
Conditions: in vivo, 72 h
How it was run: (§2)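 Female outbred CF-1 mice were infected i.v. via the tail vein with 5 × 10^5 P. yoelii Kenya-infected erythrocytes, in groups of five. Compound or vehicle alone was given by gavage in caprylic/capric triglyceride once daily for 3 days, starting 24 h post-infection. One day after the last dose, Giemsa-stained thin smears were scored by microscopy for % parasitemia versus untreated controls. Group mean weight was recorded as day 3 versus day 0.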

Compound	Activity
CCCc1cc(Cc2ccc(Cl)cc2)c(/C=C2\N=C(c3ccc[nH]3)C=C2OC)[nH]1	102.9%
CCCCCCCCc1cc(Cc2ccc(Cl)cc2)c(/C=C2\N=C(c3ccc[nH]3)C=C2OC)[nH]1	100.2%
CCCc1cc(CCC2CCCCC2)c(/C=C2\N=C(c3ccc[nH]3)C=C2OC)[nH]1	101.5%

Tested on: Mus musculus
Test: Toxicity in Plasmodium yoelii infected CF-1 mouse assessed as weight loss at 25 mg/kg, po qd for 3 days relative to control
Type: organism-based
Set-up: dose 25 mg/kg, route oral
Conditions: in vivo, 72 h
How it was run: as §2

Compound	Activity
CCCc1cc(Cc2ccc(Cl)cc2)c(/C=C2\N=C(c3ccc[nH]3)C=C2OC)[nH]1	87.6%
CCCCCCCCc1cc(Cc2ccc(Cl)cc2)c(/C=C2\N=C(c3ccc[nH]3)C=C2OC)[nH]1	93.4%
CCCc1cc(CCC2CCCCC2)c(/C=C2\N=C(c3ccc[nH]3)C=C2OC)[nH]1	84.5%

Tested on: Plasmodium yoelii
Test: Antimalarial activity Plasmodium yoelii infected in CF-1 mouse assessed as reduction of parasitemia at 5 mg/kg, po qd for 3 days administered 24 hrs after infection measured after 24 hrs last dose relative to control
Type: functional
Set-up: scale not given: the % may be the effect or the level left
Conditions: not given
How it was run: as §2

Compound	Activity
CCCc1cc(Cc2ccc(Cl)cc2)c(/C=C2\N=C(c3ccc[nH]3)C=C2OC)[nH]1	94%
CCCCCCCCc1cc(Cc2ccc(Cl)cc2)c(/C=C2\N=C(c3ccc[nH]3)C=C2OC)[nH]1	72%
CCCc1cc(CCC2CCCCC2)c(/C=C2\N=C(c3ccc[nH]3)C=C2OC)[nH]1	97%

Tested on: Plasmodium falciparum
Test: Antimalarial activity multidrug-resistant Plasmodium falciparum Dd2 after 72 hrs by SYBR Green I based fluorescence assay
Type: functional, organism-based
Conditions: Dd2, 72 h
How it was run: as §1

Compound	pIC50
CCCCCCCCc1cc[nH]c1/C=C1\N=C(c2ccc[nH]2)C=C1OC	8.74
CCCCCCc1cc(CCCCCC)c(/C=C2\N=C(c3ccc[nH]3)C=C2OC)[nH]1	8.96
CCCCCCCCCCc1cc[nH]c1/C=C1\N=C(c2ccc[nH]2)C=C1OC	8.00
COC1=CC(c2ccc[nH]2)=N/C1=C\c1[nH]c(Cc2c(F)cccc2F)cc1Cc1c(F)cccc1F	7.74
CCCCc1ccc(/C=C2\N=C(c3ccc[nH]3)C=C2OC)[nH]1	5.80
COC1=CC(c2ccc[nH]2)=N/C1=C\c1[nH]c(Cc2cccc(F)c2)cc1Cc1cccc(F)c1	8.17
CCCCCCCCCCCCCCCCc1cc[nH]c1/C=C1\N=C(c2ccc[nH]2)C=C1OC	< 4.60
CCCCCCCc1cc(CCCCCC)c(/C=C2\N=C(c3ccc[nH]3)C=C2OC)[nH]1	8.92
CCCCCCCCc1cc(CCCCCC)[nH]c1/C=C1\N=C(c2ccc[nH]2)C=C1OC	8.70
COC1=CC(c2cccs2)=N/C1=C\c1[nH]c(C)cc1C	< 4.60
CCCc1cc(Cc2ccc(Cl)cc2)c(/C=C2\N=C(c3ccc[nH]3)C=C2OC)[nH]1	8.59
CCCCCCCCc1cc(CCCCCCC)[nH]c1/C=C1\N=C(c2ccc[nH]2)C=C1OC	8.54
CCCCCCCCc1cc(Cc2ccc(Cl)cc2)c(/C=C2\N=C(c3ccc[nH]3)C=C2OC)[nH]1	7.92
COC1=CC(c2ccc[nH]2)=N/C1=C\c1[nH]c(Cc2ccc(Br)cc2)cc1Cc1ccc(F)cc1	8.29
CCCCCCCc1cc(Cc2ccc(Cl)cc2)c(/C=C2\N=C(c3ccc[nH]3)C=C2OC)[nH]1	8.66
CCCc1cc(CCC2CCCCC2)c(/C=C2\N=C(c3ccc[nH]3)C=C2OC)[nH]1	8.89
CCCCCCCCCCCCCCCCc1ccc(/C=C2\N=C(c3ccc[nH]3)C=C2OC)[nH]1	6.40
CCCCCCc1cc(CCC)c(/C=C2\N=C(c3ccc[nH]3)C=C2OC)[nH]1	8.40
CCCCCCCCCCCC1=N/C(=C\c2[nH]c(-c3ccccc3)cc2OC)C=C1	4.80
COC1=CC(c2ccccc2)=N/C1=C\c1[nH]c(C)cc1C	4.87
COC1=CC(c2ccc[nH]2)=N/C1=C\c1[nH]ccc1CC(C)C	6.64
COC1=CC(c2ccc[nH]2)=N/C1=C\c1[nH]c(CCC2CCCCC2)cc1CCC1CCCCC1	8.46
COC1=CC(c2cc3ccccc3[nH]2)=N/C1=C\c1[nH]c(C)cc1C [OBATOCLAX]	5.31

Tested on: Plasmodium yoelii
Test: Antimalarial activity Plasmodium yoelii infected in CF-1 mouse assessed as reduction of parasitemia at 25 mg/kg, po qd for 3 days administered 24 hrs after infection measured after 24 hrs last dose relative to control
Type: functional
Set-up: scale not given: the % may be the effect or the level left
Conditions: not given
How it was run: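 Female outbred CF-1 mice infected iv (tail vein) with 5 × 10^5 P. yoelii Kenya-infected erythrocytes. Groups of five given compound or vehicle alone by gavage in caprylic/capric triglyceride once daily for 3 days starting 24 h post-infection. One day after last dose, Giemsa-stained thin smears scored microscopically for % infected erythrocytes vs untreated controls. Group mean weight day 3 vs day 0. Smear-negative mice followed; parasite-free at 28 days counted cured.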

Compound	Activity
CCCc1cc(Cc2ccc(Cl)cc2)c(/C=C2\N=C(c3ccc[nH]3)C=C2OC)[nH]1	100%
CCCCCCCCc1cc(Cc2ccc(Cl)cc2)c(/C=C2\N=C(c3ccc[nH]3)C=C2OC)[nH]1	100%
CCCc1cc(CCC2CCCCC2)c(/C=C2\N=C(c3ccc[nH]3)C=C2OC)[nH]1	100%

Tested on: not listed separately
Test: Toxicity in C57BL/6J mouse splenic lymphocytes after 72 hrs by Alamar blue Assay
Type: cell-based
Conditions: splenic lymphocyte
How it was run: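 Splenic lymphocytes from C57BL/6J mice washed, then stimulated with 1 μg/mL concanavalin A in RPMI/10% FBS with 50 μM β-mercaptoethanol. Seeded at 2 × 10^5 cells/well with serially diluted compound for 72 h at 37 °C, 5% CO2. Resazurin added (final 10 μM) for another 24 h; fluorescence read at ex 560/em 590 nm.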

Compound	pIC50
CCCCCCCCc1cc[nH]c1/C=C1\N=C(c2ccc[nH]2)C=C1OC	> 6.90
CCCCCCc1cc(CCCCCC)c(/C=C2\N=C(c3ccc[nH]3)C=C2OC)[nH]1	> 6.90
CCCCCCCCCCc1cc[nH]c1/C=C1\N=C(c2ccc[nH]2)C=C1OC	> 6.90
COC1=CC(c2ccc[nH]2)=N/C1=C\c1[nH]c(Cc2c(F)cccc2F)cc1Cc1c(F)cccc1F	> 6.90
CCCCc1ccc(/C=C2\N=C(c3ccc[nH]3)C=C2OC)[nH]1	> 6.90
COC1=CC(c2ccc[nH]2)=N/C1=C\c1[nH]c(Cc2cccc(F)c2)cc1Cc1cccc(F)c1	> 6.90
CCCCCCCCCCCCCCCCc1cc[nH]c1/C=C1\N=C(c2ccc[nH]2)C=C1OC	5.44
CCCCCCCc1cc(CCCCCC)c(/C=C2\N=C(c3ccc[nH]3)C=C2OC)[nH]1	> 6.90
CCCCCCCCc1cc(CCCCCC)[nH]c1/C=C1\N=C(c2ccc[nH]2)C=C1OC	> 6.90
COC1=CC(c2cccs2)=N/C1=C\c1[nH]c(C)cc1C	5.45
CCCc1cc(Cc2ccc(Cl)cc2)c(/C=C2\N=C(c3ccc[nH]3)C=C2OC)[nH]1	> 6.90
CCCCCCCCc1cc(CCCCCCC)[nH]c1/C=C1\N=C(c2ccc[nH]2)C=C1OC	5.41
CCCCCCCCc1cc(Cc2ccc(Cl)cc2)c(/C=C2\N=C(c3ccc[nH]3)C=C2OC)[nH]1	5.96
COC1=CC(c2ccc[nH]2)=N/C1=C\c1[nH]c(Cc2ccc(Br)cc2)cc1Cc1ccc(F)cc1	> 6.90
CCCCCCCc1cc(Cc2ccc(Cl)cc2)c(/C=C2\N=C(c3ccc[nH]3)C=C2OC)[nH]1	> 6.90
CCCc1cc(CCC2CCCCC2)c(/C=C2\N=C(c3ccc[nH]3)C=C2OC)[nH]1	> 6.90
CCCCCCCCCCCCCCCCc1ccc(/C=C2\N=C(c3ccc[nH]3)C=C2OC)[nH]1	> 6.90
CCCCCCc1cc(CCC)c(/C=C2\N=C(c3ccc[nH]3)C=C2OC)[nH]1	> 6.90
CCCCCCCCCCCC1=N/C(=C\c2[nH]c(-c3ccccc3)cc2OC)C=C1	5.45
COC1=CC(c2ccccc2)=N/C1=C\c1[nH]c(C)cc1C	5.10
COC1=CC(c2ccc[nH]2)=N/C1=C\c1[nH]ccc1CC(C)C	> 6.90
COC1=CC(c2ccc[nH]2)=N/C1=C\c1[nH]c(CCC2CCCCC2)cc1CCC1CCCCC1	> 6.90
COC1=CC(c2cc3ccccc3[nH]2)=N/C1=C\c1[nH]c(C)cc1C [OBATOCLAX]	> 6.90
